Where two headings read alike, the source gives them in different places. Blank lines part the entries; values can stand above or below the molecule they belong to.
Tests used:
HCT116 colorectal cancer = experiment: MTT cell viability assay, HCT-116; type: cell-based; conditions: read-out: HCT-116 IC50, 48 h, mean of six values
[1] = test system: A549 non-small cell lung cancer; experiment: MTT cell viability assay, A549; type: cell-based; conditions: read-out: A549 IC50
COX-1 = biological target: T1, COX-1 (Ovis aries, UniProt P05979); experiment: In vitro COX-1 inhibition; type: biochemical
T1 sequence (P05979 25-600): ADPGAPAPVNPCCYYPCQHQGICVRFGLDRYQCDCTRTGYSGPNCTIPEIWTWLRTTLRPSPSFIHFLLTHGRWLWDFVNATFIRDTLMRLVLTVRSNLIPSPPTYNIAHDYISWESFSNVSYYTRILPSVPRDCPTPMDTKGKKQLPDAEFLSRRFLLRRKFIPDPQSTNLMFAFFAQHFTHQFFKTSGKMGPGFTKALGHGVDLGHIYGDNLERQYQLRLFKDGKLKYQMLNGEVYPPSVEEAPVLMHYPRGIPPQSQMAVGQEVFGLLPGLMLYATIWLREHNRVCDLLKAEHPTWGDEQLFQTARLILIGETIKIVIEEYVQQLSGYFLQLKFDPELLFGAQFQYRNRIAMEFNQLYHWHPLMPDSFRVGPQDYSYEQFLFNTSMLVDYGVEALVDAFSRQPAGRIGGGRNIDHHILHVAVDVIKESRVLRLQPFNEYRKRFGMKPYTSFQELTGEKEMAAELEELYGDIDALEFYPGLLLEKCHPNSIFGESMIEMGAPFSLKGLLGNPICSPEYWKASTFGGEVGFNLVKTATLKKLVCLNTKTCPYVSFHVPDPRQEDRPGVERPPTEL

COX-2 = biological target: T2, COX-2 (Homo sapiens, UniProt P35354); experiment: biochemical; conditions: for COX-2 S.I.: in vitro COX-2 selectivity index, IC50 (COX-1)/IC50 (COX-2)
T2 sequence (P35354 18-604): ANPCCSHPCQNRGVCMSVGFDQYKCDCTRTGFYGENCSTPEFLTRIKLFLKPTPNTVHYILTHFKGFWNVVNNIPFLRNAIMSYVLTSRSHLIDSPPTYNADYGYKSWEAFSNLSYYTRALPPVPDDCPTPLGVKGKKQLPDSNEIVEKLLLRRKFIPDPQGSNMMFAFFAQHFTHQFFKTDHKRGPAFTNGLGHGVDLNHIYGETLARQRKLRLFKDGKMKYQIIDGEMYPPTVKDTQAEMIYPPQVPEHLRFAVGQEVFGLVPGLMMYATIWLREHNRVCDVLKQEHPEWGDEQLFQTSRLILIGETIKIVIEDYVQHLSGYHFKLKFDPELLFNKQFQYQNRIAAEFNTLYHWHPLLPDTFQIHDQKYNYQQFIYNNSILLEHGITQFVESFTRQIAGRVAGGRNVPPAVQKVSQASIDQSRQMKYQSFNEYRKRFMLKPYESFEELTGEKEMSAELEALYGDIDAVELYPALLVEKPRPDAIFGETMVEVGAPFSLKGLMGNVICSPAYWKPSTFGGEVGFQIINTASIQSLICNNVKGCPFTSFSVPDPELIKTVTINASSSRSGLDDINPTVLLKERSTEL

[2] = test system: MCF7 human breast adenocarcinoma cell line; experiment: MTT cell viability assay, MCF-7; type: cell-based; conditions: MCF7, 48 h, read-out: MCF-7 IC50
[3] = test system: Hep3b hepatocellular carcinoma cell line; experiment: MTT cell viability assay, HEP-3B; type: cell-based; conditions: Homo sapiens, 48 h, read-out: HEP-3B IC50
normal fibroblast F180 = experiment: MTT cell viability assay, F180; type: cell-based; conditions: F180, 48 h, read-out: F180 IC50
breast MCF7 cells = experiment: Cell cycle analysis by flow cytometry; type: cell-based, human; conditions: for cell cycle arrest phase: compound at its IC50; for %G0-G1 / %G2-M / %S: compound at its IC50, 24 h
In short: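 MCF7 breast cells were exposed to the test compound for 24 h, then rinsed with PBS, centrifuged and fixed in 70% ethanol. After a PBS wash they were suspended in 0.1 mg/mL RNase and stained with propidium iodide. Flow cytometry on a FACS Calibur measured DNA content to give G0/G1, S and G2/M distribution against negative control.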

MCF7 breast cells = experiment: Apoptosis by Annexin-V-FITC/PI flow cytometry; type: cell-based, human; conditions: for Apoptosis Early / Apoptosis Late / Apoptosis Total / Necrosis: compound at its IC50, 24 h; for late apoptosis increase compared to control: control 0.27% (late); for early apoptosis increase compared to control: control 0.41% (early)
In short: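 MCF7 breast cells were treated with the test compound for 24 h, then collected and rinsed twice with PBS. They were stained with Annexin-V-FITC plus propidium iodide for 30 min at room temperature in the dark. Analysis on a FACS Calibur flow cytometer gave early apoptotic, late apoptotic and necrotic fractions, compared against untreated control.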

aromatase (CYP19A) = biological target: T3, aromatase (CYP19A) (Homo sapiens, UniProt P11511); experiment: Aromatase; type: biochemical
T3 sequence (P11511 1-503): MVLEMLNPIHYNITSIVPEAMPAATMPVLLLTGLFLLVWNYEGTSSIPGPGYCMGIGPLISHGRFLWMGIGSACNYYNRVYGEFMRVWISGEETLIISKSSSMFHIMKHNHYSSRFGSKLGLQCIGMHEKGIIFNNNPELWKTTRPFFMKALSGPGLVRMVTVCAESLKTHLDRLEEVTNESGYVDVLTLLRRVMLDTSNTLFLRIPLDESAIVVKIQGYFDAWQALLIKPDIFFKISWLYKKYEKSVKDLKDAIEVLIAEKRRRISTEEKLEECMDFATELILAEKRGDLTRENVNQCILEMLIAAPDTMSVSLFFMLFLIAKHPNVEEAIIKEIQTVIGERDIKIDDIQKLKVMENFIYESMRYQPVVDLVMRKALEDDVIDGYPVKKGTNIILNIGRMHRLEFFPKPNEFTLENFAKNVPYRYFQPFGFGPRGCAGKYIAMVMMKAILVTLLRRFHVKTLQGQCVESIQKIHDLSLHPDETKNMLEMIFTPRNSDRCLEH

EGFR = EGFR (Homo sapiens, UniProt P00533); experiment: EGFR Kinase Assay Kit; type: biochemical
Sequence of EGFR (P00533 25-1210): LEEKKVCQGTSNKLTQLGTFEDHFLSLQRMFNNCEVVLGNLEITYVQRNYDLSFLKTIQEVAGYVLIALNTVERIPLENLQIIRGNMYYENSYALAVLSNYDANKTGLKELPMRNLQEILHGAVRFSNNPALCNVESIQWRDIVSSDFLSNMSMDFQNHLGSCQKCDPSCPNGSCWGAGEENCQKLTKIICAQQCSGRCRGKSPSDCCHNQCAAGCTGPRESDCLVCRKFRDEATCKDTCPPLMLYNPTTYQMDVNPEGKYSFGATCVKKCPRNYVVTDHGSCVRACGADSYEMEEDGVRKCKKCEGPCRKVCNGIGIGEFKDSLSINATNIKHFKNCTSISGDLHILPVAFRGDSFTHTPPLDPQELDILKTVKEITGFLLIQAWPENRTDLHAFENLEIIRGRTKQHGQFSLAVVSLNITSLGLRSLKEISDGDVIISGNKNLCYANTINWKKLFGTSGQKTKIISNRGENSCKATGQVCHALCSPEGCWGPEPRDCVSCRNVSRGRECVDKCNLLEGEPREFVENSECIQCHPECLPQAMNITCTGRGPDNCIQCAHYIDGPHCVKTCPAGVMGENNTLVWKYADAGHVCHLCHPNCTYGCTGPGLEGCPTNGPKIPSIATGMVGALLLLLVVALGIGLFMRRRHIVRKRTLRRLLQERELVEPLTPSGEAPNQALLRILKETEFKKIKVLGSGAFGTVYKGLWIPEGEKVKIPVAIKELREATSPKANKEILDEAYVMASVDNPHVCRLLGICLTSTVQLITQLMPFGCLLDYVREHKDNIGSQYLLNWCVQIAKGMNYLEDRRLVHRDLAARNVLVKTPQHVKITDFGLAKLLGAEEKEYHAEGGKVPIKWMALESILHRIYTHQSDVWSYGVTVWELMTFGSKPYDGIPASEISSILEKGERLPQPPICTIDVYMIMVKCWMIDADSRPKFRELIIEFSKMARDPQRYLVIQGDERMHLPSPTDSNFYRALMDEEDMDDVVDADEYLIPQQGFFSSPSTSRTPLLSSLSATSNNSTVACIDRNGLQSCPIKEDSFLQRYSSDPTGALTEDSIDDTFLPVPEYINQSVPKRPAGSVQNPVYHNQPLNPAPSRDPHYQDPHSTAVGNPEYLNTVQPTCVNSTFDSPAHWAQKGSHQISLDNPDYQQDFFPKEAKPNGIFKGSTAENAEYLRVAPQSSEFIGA
In short: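 Kinase kit assay. Each well held kinase buffer with DTT, ATP, and Poly(Glu:Tyr 4:1) PTK substrate (10 mg/ml stock). Test compound was added, and diluted EGFR enzyme started the reaction. Incubated 40 min at 30 °C, then Kinase-Glo Max reagent for 15 min at room temperature, and luminescence read. Controls were no-inhibitor wells and enzyme-free blanks.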

B-RAF^V600E = B-RAF^V600E (Homo sapiens, UniProt P15056, V600E); experiment: B-RAF^V600E Kinase Assay Kit; type: biochemical
Sequence of B-RAF^V600E (P15056 whole entry V600E): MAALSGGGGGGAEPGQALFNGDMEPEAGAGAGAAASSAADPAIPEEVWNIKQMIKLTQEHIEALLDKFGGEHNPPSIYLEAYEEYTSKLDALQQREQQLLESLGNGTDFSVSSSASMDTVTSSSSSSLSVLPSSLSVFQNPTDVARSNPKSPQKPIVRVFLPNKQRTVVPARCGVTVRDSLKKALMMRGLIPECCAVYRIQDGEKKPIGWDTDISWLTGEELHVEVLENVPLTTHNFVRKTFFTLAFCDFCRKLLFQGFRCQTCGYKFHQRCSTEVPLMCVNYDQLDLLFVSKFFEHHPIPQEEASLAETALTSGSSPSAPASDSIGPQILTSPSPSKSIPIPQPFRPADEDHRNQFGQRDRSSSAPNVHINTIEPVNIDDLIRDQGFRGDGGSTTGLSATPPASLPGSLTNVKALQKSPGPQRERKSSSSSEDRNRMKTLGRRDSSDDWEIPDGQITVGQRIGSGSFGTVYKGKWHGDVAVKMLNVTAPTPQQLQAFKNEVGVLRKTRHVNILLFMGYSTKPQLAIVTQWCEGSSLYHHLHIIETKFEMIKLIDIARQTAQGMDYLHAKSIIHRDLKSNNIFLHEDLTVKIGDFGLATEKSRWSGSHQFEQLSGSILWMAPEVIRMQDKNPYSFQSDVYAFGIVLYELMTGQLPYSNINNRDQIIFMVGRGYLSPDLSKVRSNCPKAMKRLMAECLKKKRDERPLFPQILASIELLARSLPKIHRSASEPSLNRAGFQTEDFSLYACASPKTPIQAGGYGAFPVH

SMILES: O=c1[nH]cc(F)c(=O)[nH]1 [Compound 5-F.U., reference compound]
IC50 (HCT116 colorectal cancer): 4.8 µM
IC50 ([1]; MTT, 48 h, mean of six values): 6 µM

SMILES: COc1cccc2c1C(=O)c1c(O)c3c(c(O)c1C2=O)C[C@@](O)(C(=O)CO)C[C@@H]3O[C@H]1C[C@H](N)[C@H](O)[C@H](C)O1 [Doxorubicin, doxorubicin, reference compound]
IC50 [2]: 0.3 µM
IC50 (normal fibroblast F180): 4.28 µM

SMILES: COC(=O)N[C@@H](C)CNc1nccc(-c2cn(C(C)C)nc2-c2cc(Cl)cc(NS(C)(=O)=O)c2F)n1 [Encorafenib, encorafenib, reference compound]
IC50 (EGFR): 0.037 µM

SMILES: CNC(=O)c1cc(Oc2ccc(NC(=O)Nc3ccc(Cl)c(C(F)(F)F)c3)cc2)ccn1 [Sorafenib, sorafenib, reference compound]
IC50 [3]: 3.5 µM

Now from value to molecule, other results behind:

IC50 (COX-1): 4.84 ± 0.02 µM
IC50 (COX-2): 0.343 ± 0.07 µM
COX-2 S.I. (COX-2): 14.11
SMILES: Cc1c(-c2nnc(SC/C(=N/O)c3ccccc3)n2-c2ccccc2)nnn1-c1ccc(S(N)(=O)=O)cc1 [Compound 19a, (E)-4-(4-(5-((2-(hydroxyimino)-2-phenylethyl)thio)-4-phenyl-4H-1,2,4-triazol-3-yl)-5-methyl-1H-1,2,3-triazol-1-yl)benzenesulfonamide]

IC50 (COX-1): 4.42 ± 0.021 µM
IC50 (COX-2): 0.485 ± 0.048 µM
COX-2 S.I. (COX-2): 9.11
SMILES: Cc1ccc(/C(CSc2nnc(-c3nnn(-c4ccc(S(N)(=O)=O)cc4)c3C)n2-c2ccccc2)=N\O)cc1 [Compound 19b, (E)-4-(4-(5-((2-(hydroxyimino)-2-(p-tolyl)ethyl)thio)-4-phenyl-4H-1,2,4-triazol-3-yl)-5-methyl-1H-1,2,3-triazol-1-yl)benzenesulfonamide]

IC50 (COX-1): 10.7 ± 0.025 µM
IC50 (COX-2): 0.309 ± 0.041 µM
COX-2 S.I. (COX-2): 34.62
IC50 [2]: 14 µM
IC50 [3]: 4.5 to 14 µM
IC50 ([1]; Homo sapiens, A549, 48 h): 4.5 µM
IC50 (aromatase (CYP19A)): 22.4 µM
IC50 (EGFR): 0.112 µM
IC50 (B-RAF^V600E): 0.09 µM
SMILES: COc1ccc(/C(CSc2nnc(-c3nnn(-c4ccc(S(N)(=O)=O)cc4)c3C)n2-c2ccccc2)=N\O)cc1 [Compound 19c, (E)-4-(4-(5-((2-(hydroxyimino)-2-(4-methoxyphenyl)ethyl)thio)-4-phenyl-4H-1,2,4-triazol-3-yl)-5-methyl-1H-1,2,3-triazol-1-yl)benzenesulfonamide]
IC50 (normal fibroblast F180): 15.4 µM
cell cycle arrest phase (breast MCF7 cells): cell cycle arrest at G2/M phase
%G0-G1 (breast MCF7 cells): 37.88%
%G2-M (breast MCF7 cells): 26.98%
%S (breast MCF7 cells): 35.14%
Apoptosis Early (MCF7 breast cells): 21.85%
Apoptosis Late (MCF7 breast cells): 12.36%
Apoptosis Total (MCF7 breast cells): 41.55
Necrosis (MCF7 breast cells): 7.34%
late apoptosis increase compared to control (MCF7 breast cells): 45.77 fold
early apoptosis increase compared to control (MCF7 breast cells): 53.29 fold

IC50 (COX-1): 4.63 ± 0.023 µM
IC50 (COX-2): 0.437 ± 0.037 µM
COX-2 S.I. (COX-2): 10.59
SMILES: Cc1c(-c2nnc(SC/C(=N/O)c3ccc(Cl)cc3)n2-c2ccccc2)nnn1-c1ccc(S(N)(=O)=O)cc1 [Compound 19d, (E)-4-(4-(5-((2-(4-chlorophenyl)-2-(hydroxyimino)ethyl)thio)-4-phenyl-4H-1,2,4-triazol-3-yl)-5-methyl-1H-1,2,3-triazol-1-yl)benzenesulfonamide]

IC50 (COX-1): 4.76 ± 0.034 µM
IC50 (COX-2): 0.394 ± 0.031 µM
COX-2 S.I. (COX-2): 12.08
SMILES: COc1ccc(-n2c(SC/C(=N/O)c3ccccc3)nnc2-c2nnn(-c3ccc(S(N)(=O)=O)cc3)c2C)cc1 [Compound 19g, (E)-4-(4-(5-((2-(hydroxyimino)-2-phenylethyl)thio)-4-(4-methoxyphenyl)-4H-1,2,4-triazol-3-yl)-5-methyl-1H-1,2,3-triazol-1-yl)benzenesulfonamide]

IC50 (COX-1): 8.6 ± 0.027 µM
IC50 (COX-2): 0.309 ± 0.071 µM
COX-2 S.I. (COX-2): 27.83
IC50 [2]: 15 µM
IC50 ([1]; Homo sapiens, A549, 48 h): 4 µM
IC50 (aromatase (CYP19A)): 22.7 µM
IC50 (EGFR): 0.169 µM
IC50 (B-RAF^V600E): 0.07 µM
SMILES: COc1ccc(-n2c(SC/C(=N/O)c3ccc(C)cc3)nnc2-c2nnn(-c3ccc(S(N)(=O)=O)cc3)c2C)cc1 [Compound 19h, (E)-4-(4-(5-((2-(hydroxyimino)-2-(p-tolyl)ethyl)thio)-4-(4-methoxyphenyl)-4H-1,2,4-triazol-3-yl)-5-methyl-1H-1,2,3-triazol-1-yl)benzenesulfonamide]
IC50 (normal fibroblast F180): 11.3 µM
cell cycle arrest phase (breast MCF7 cells): cell cycle arrest at G2/M phase
%G0-G1 (breast MCF7 cells): 45.44%
%G2-M (breast MCF7 cells): 26.39%
%S (breast MCF7 cells): 28.17%
Apoptosis Early (MCF7 breast cells): 22.54%
Apoptosis Late (MCF7 breast cells): 14.91%
Apoptosis Total (MCF7 breast cells): 42.21
Necrosis (MCF7 breast cells): 4.76%
late apoptosis increase compared to control (MCF7 breast cells): 55.22 fold
early apoptosis increase compared to control (MCF7 breast cells): 54.97 fold

IC50 (COX-1): 4.6 ± 0.048 µM
IC50 (COX-2): 0.363 ± 0.061 µM
COX-2 S.I. (COX-2): 12.67
SMILES: COc1ccc(/C(CSc2nnc(-c3nnn(-c4ccc(S(N)(=O)=O)cc4)c3C)n2-c2ccc(OC)cc2)=N\O)cc1 [Compound 19i, (E)-4-(4-(5-((2-(hydroxyimino)-2-(4-methoxyphenyl)ethyl)thio)-4-(4-methoxyphenyl)-4H-1,2,4-triazol-3-yl)-5-methyl-1H-1,2,3-triazol-1-yl)benzenesulfonamide]

IC50 (COX-1): 3.43 ± 0.026 µM
IC50 (COX-2): 0.397 ± 0.025 µM
COX-2 S.I. (COX-2): 8.63
IC50 [3]: 4.5 µM
SMILES: COc1ccc(-n2c(SC/C(=N/O)c3ccc(Cl)cc3)nnc2-c2nnn(-c3ccc(S(N)(=O)=O)cc3)c2C)cc1 [Compound 19j, (E)-4-(4-(5-((2-(4-chlorophenyl)-2-(hydroxyimino)ethyl)thio)-4-(4-methoxyphenyl)-4H-1,2,4-triazol-3-yl)-5-methyl-1H-1,2,3-triazol-1-yl)benzenesulfonamide]
